In ChEMBL document CHEMBL1123290, “Synthesis, antimalarial activity, and quantitative structure-activity relationships of tebuquine and a series of related 5-[(7-chloro-4-quinolinyl)amino]-3-[(alkylamino)methyl] [1,1'-biphenyl]-2-ols and N omega-oxides” (1986):

Tests used:
Type in all cases: functional
Plasmodium berghei [1] = experiment: Change in mean survival time for control (average 6.2 days) versus treated mice (Mus musculus) 72 hrs after 10 mg/kg subcutaneous dose
Plasmodium berghei [2] = experiment: Change in mean survival time for control (average 6.2 days) versus treated mice (Mus musculus) 72 hrs after 20 mg/kg subcutaneous dose
Plasmodium berghei [3] = experiment: Difference in mean survival time in mice (Mus musculus) (control = 6.2 days) after single 40mg/kg subcutaneous dose 72hr post infection
Plasmodium berghei [4] = experiment: Antimalarial activity as 60-day survivors in Plasmodium berghei infected mice (Mus musculus) after single 160mg/kg subcutaneous dose 72 hr post infection
In short: (§1)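 Mice were infected with a normal drug-sensitive Plasmodium berghei strain. At 72 h postinfection each received one subcutaneous dose of compound dissolved or suspended in peanut oil, in five-mouse groups per dose. The read-out was the number of mice alive at 60 days postinfection, which were scored as cured.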

Plasmodium berghei [5] = experiment: Antimalarial activity as 60-day survivors in infected mice (Mus musculus) after single 320mg/kg subcutaneous dose 72 hr post infection; in short: as §1
Mus musculus [6] = experiment: Antimalarial activity, administered as a single subcutaneous dose of 640 mg/kg, 72 hrs post infection measured as number of mice (Mus musculus) surviving at 60 days post infection; in short: as §1
Mus musculus [7] = experiment: Antimalarial activity, administered as a single subcutaneous dose of 80 mg/kg, 72 hrs post infection measured as number of mice (Mus musculus) surviving at 60 days post infection; in short: as §1
Plasmodium berghei [8] = experiment: Antimalarial activity in primary screen
Plasmodium berghei [9] = experiment: Change in mean survival time for control (average 6.2 days) versus treated mice (Mus musculus) 72 hrs after 5 mg/kg subcutaneous dose
Plasmodium berghei [10] = experiment: Change in mean survival time for control (average of 6.2 days) versus treated mice (Mus musculus) 72 hrs after 80 mg/kg subcutaneous dose
Plasmodium berghei [11] = experiment: Change in mean survival time for control (average 6.2 days) versus treated mice (Mus musculus) 72 hrs after […] subcutaneous dose
Plasmodium berghei [12] = experiment: Change in mean survival time for control (average 6.2 days) versus treated mice (Mus musculus) 72 hrs after 160 mg/kg subcutaneous dose
Plasmodium berghei [13] = experiment: Change in mean survival time for control (average 6.2 days) versus treated mice (Mus musculus) 72 hrs after […] subcutaneous dose
Mus musculus [14] = experiment: Antimalarial activity, administered as a single subcutaneous dose of 40 mg/kg, 72 hrs post infection measured as number of mice (Mus musculus) surviving at 60 days post infection; in short: as §1
Plasmodium berghei [15] = experiment: Change in mean survival time for control (average 6.2 days) versus treated mice (Mus musculus) 72 hrs after 640 mg/kg subcutaneous dose
Plasmodium berghei [16] = experiment: Change in mean survival time for control (average 6.2 days) versus treated mice (Mus musculus) 72 hrs after 320 mg/kg subcutaneous dose

Compound	Delta MST (Plasmodium berghei [1])	Delta MST (Plasmodium berghei [2])	Delta MST (Plasmodium berghei [3])	No. of mice cured (Plasmodium berghei [4])	No. of mice cured (Plasmodium berghei [5])	No. of mice cured (Mus musculus [6])	No. of mice cured (Mus musculus [7])	ED30 (Plasmodium berghei [8])	Delta MST (Plasmodium berghei [9])	Delta MST (Plasmodium berghei [10])	Delta MST (Plasmodium berghei [11])	Delta MST (Plasmodium berghei [12])	Delta MST (Plasmodium berghei [13])	No. of mice cured (Mus musculus [14])	Delta MST (Plasmodium berghei [15])	Delta MST (Plasmodium berghei [16])
CCN(CC)Cc1cc(Nc2ccnc3cc(Cl)ccc23)ccc1O.Cl	5.7 days	8.3 days	11.9 days	5	5	5	2	–	–	–	–	–	–	–	–	–
CCN(CC)Cc1cc(Nc2ccnc3cc(Cl)ccc23)cc(-c2ccccc2F)c1O	12.8 days	16.4 days	18.4 days	2	5	5	–	26.8 mg/kg	4.4 days	26.2 days	0 days	33.1 days	0.4 days	1	–	–
CCN(CC)Cc1cc(Nc2ccnc3cc(Cl)ccc23)cc(-c2ccc(Cl)c(Cl)c2)c1O	0.9 days	15.7 days	23.7 days	4	5	3	4	22.7 mg/kg	0.1 days	33.4 days	-0.1 days	21.4 days	-0.3 days	3	10.9 days	–
CCN(CC)Cc1cc(Nc2ccnc3cc(Cl)ccc23)cc(-c2ccc(F)cc2)c1O	–	–	13.4 days	–	–	–	–	8.8 mg/kg	–	–	–	12.8 days	–	2	14.8 days	–
CCN(CC)Cc1cc(Nc2ccnc3cc(Cl)ccc23)cc(-c2ccccc2OC)c1O	2.6 days	6.2 days	9.4 days	2	2	5	2	74 mg/kg	0.4 days	14.9 days	-0.2 days	18.9 days	0.2 days	–	–	37.9 days
CCN(CC)Cc1cc(Nc2ccnc3cc(Cl)ccc23)cc(-c2ccncc2)c1O	2.1 days	5.5 days	9.3 days	1	1	2	1	89 mg/kg	1.9 days	11.5 days	-0.1 days	21.7 days	0.5 days	–	25 days	21.2 days
CCN(CC)Cc1cc(Nc2ccnc3cc(Cl)ccc23)cc(-c2ccccc2C(F)(F)F)c1O	3.1 days	12.5 days	18.5 days	5	4	4	1	34.7 mg/kg	1.1 days	25.5 days	0.3 days	–	-0.3 days	1	20.7 days	30.7 days
CCCCN(CCCC)Cc1cc(Nc2ccnc3cc(Cl)ccc23)cc(-c2ccc(Cl)cc2)c1O	2 days	4.6 days	8.2 days	–	–	3	–	–	0.2 days	12.6 days	0.4 days	17 days	0.2 days	–	34.4 days	24 days
CCN(CC)Cc1cc(Nc2ccnc3cc(Cl)ccc23)cc(-c2ccc(O)cc2)c1O	–	-0.2 days	0.8 days	–	2	1	–	320 mg/kg	–	4.8 days	–	6.8 days	–	–	4.1 days	3.8 days
CCN(CC)Cc1cc(Nc2ccnc3cc(Cl)ccc23)cc(-c2cccc3ccccc23)c1O	0.7 days	0.3 days	2.3 days	–	1	2	–	4200 mg/kg	-0.3 days	5.8 days	0.1 days	6.6 days	-0.1 days	–	8.1 days	11.2 days
Oc1c(CN2CCCC2)cc(Nc2ccnc3cc(Cl)ccc23)cc1-c1ccc(Cl)c(Cl)c1	0.1 days	8.3 days	18.5 days	4	3	3	1	–	–	30.2 days	-0.1 days	–	-0.1 days	–	33.9 days	25.9 days
CCN(CC)Cc1cc(Nc2ccnc3cc(Cl)ccc23)cc(-c2cc(OC)ccc2OC)c1O	–	0 days	3.8 days	–	–	–	–	9680 mg/kg	–	3.6 days	–	4 days	–	–	8.6 days	8.8 days
CCN(CC)Cc1cc(Nc2ccnc3cc(Cl)ccc23)cc(-c2ccc(SC)cc2)c1O	1.3 days	6.7 days	9.1 days	–	2	4	–	151 mg/kg	0.5 days	10 days	0.5 days	19.2 days	0.1 days	–	13.6 days	25.3 days
CC(C)(C)NCc1cc(C(C)(C)C)cc(-c2ccc(Cl)cc2)c1O	–	5.1 days	12.9 days	5	5	5	–	–	–	15.7 days	–	–	–	–	–	–
CCN(CC)Cc1cc(Nc2ccnc3cc(Cl)ccc23)cc(-c2ccc(C)cc2)c1O	1.6 days	3.3 days	4.5 days	–	–	–	–	1530 mg/kg	0.4 days	6.5 days	0.4 days	9.7 days	0.4 days	–	20.5 days	14.5 days
CCN(CC)Cc1cc(Nc2ccnc3cc(Cl)ccc23)cc(-c2ccc(OC)cc2)c1O	2.9 days	4.3 days	7.3 days	2	3	5	1	112 mg/kg	1.3 days	12.4 days	0.5 days	16.1 days	0.1 days	–	–	28.9 days
CCN(CC)Cc1cc(Nc2ccnc3cc(Cl)ccc23)cc(-c2ccccn2)c1O	–	2.6 days	3.8 days	–	3	3	–	160 mg/kg	–	7.8 days	–	11.2 days	–	–	25.3 days	15.8 days
Oc1c(CNC23CC4CC(CC(C4)C2)C3)cc(Nc2ccnc3cc(Cl)ccc23)cc1-c1ccc(Cl)cc1	0.1 days	7.5 days	18.5 days	4	5	2	4	–	-0.3 days	23 days	-0.5 days	39 days	-0.3 days	–	19 days	–
CCN(CC)Cc1cc(Nc2cc[n+]([O-])c3cc(Cl)ccc23)ccc1O	–	–	–	3	5	3	–	–	–	–	–	–	–	–	–	–
CCN(CC)Cc1cc(Nc2ccnc3cc(Cl)ccc23)cc(-c2ccc(OC)c(OC)c2)c1O	–	1.2 days	3.8 days	–	–	1	–	927 mg/kg	–	5.4 days	–	8.6 days	–	–	13.1	12 days
CCN(CC)Cc1cc(Nc2ccnc3cc(Cl)ccc23)cc(CN(CC)CC)c1O [CYLCLOQUINE]	11.5 days	15.1 days	19.1 days	4	5	5	2	–	–	–	–	–	–	–	–	–
